ChEMBL document CHEMBL1250442, “Inhibiting gene expression at transcription start sites in chromosomal DNA with antigene RNAs” (Nat Chem Biol, 2005)

Legend:
Type in all cases: functional
[1] = test system: T47D; assay: Inhibition of PR-A mRNA gene expression in human T47D cells at 100 nM by syber green assay
Outline: (§1)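 T47D cells plated at 80,000/well without antibiotics two days before Oligofectamine transfection with agRNA duplex (25 or 100 nM final); medium changed at 24 h, harvest day 5 unless stated otherwise. TRIzol total RNA; PR mRNA by real-time PCR with SYBR Green: 50 °C 2 min, 95 °C 10 min, 40 cycles 95 °C 15 s/60 °C 1 min.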

[2] = test system: T47D; assay: Inhibition of PR-B mRNA gene expression in human T47D cells at 100 nM by syber green assay
Outline: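 T47D cells in RPMI-1640 with 10% FBS, NEAA, insulin, 37 °C, 5% CO2. Plated two days before transfection without antibiotics. Oligofectamine-mediated duplex RNA transfection at 100 nM final, medium changed at 24 h, harvest five days post-transfection. Total RNA extracted with TRIzol. hPR mRNA quantified by SYBR Green qPCR: 50 °C 2 min, 95 °C 10 min, then 40 cycles of 95 °C 15 s / 60 °C 1 min.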

[3] = test system: T47D; assay: Inhibition of PR-A gene expression in human T47D cells at 25 nM by syber green assay; outline: as §1
[4] = test system: T47D; assay: Inhibition of PR-B gene expression in human T47D cells at 25 nM by syber green assay; outline: as §1

Cc1cn([C@H]2C[C@H](OP(=O)(O)OC[C@H]3O[C@@H](n4cc(C)c(=O)[nH]c4=O)C[C@@H]3O)[C@@H](COP(=O)(O)O[C@H]3[C@@H](O)[C@H](n4ccc(N)nc4=O)O[C@@H]3COP(=O)(O)O[C@H]3[C@@H](O)[C@H](n4cnc5c(=O)[nH]c(N)nc54)O[C@@H]3COP(=O)(O)O[C@H]3[C@@H](O)[C@H](n4cnc5c(N)ncnc54)O[C@@H]3COP(=O)(O)O[C@H]3[C@@H](O)[C@H](n4cnc5c(=O)[nH]c(N)nc54)O[C@@H]3COP(=O)(O)O[C@H]3[C@@H](O)[C@H](n4cnc5c(N)ncnc54)O[C@@H]3COP(=O)(O)O[C@H]3[C@@H](O)[C@H](n4ccc(N)nc4=O)O[C@@H]3COP(=O)(O)O[C@H]3[C@@H](O)[C@H](n4ccc(N)nc4=O)O[C@@H]3COP(=O)(O)O[C@H]3[C@@H](O)[C@H](n4ccc(=O)[nH]c4=O)O[C@@H]3COP(=O)(O)O[C@H]3[C@@H](O)[C@H](n4cnc5c(=O)[nH]c(N)nc54)O[C@@H]3COP(=O)(O)O[C@H]3[C@@H](O)[C@H](n4cnc5c(N)ncnc54)O[C@@H]3COPO[C@H]3[C@@H](O)[C@H](n4ccc(N)nc4=O)O[C@@H]3COP(=O)(O)O[C@H]3[C@@H](O)[C@H](n4cnc5c(=O)[nH]c(N)nc54)O[C@@H]3COP(=O)(O)O[C@H]3[C@@H](O)[C@H](n4cnc5c(=O)[nH]c(N)nc54)O[C@@H]3COP(=O)(O)O[C@H]3[C@@H](O)[C@H](n4cnc5c(=O)[nH]c(N)nc54)O[C@@H]3COP(=O)(O)O[C@H]3[C@@H](O)[C@H](n4ccc(=O)[nH]c4=O)O[C@@H]3COP(=O)(O)O[C@H]3[C@@H](O)[C@H](n4ccc(N)nc4=O)O[C@@H]3COP(=O)(O)O[C@H]3[C@@H](O)[C@H](n4ccc(=O)[nH]c4=O)O[C@@H]3COP(=O)(O)O[C@H]3[C@@H](O)[C@H](n4ccc(N)nc4=O)O[C@@H]3COP(=O)(O)O[C@H]3[C@@H](O)[C@H](n4ccc(=O)[nH]c4=O)O[C@@H]3CO)O2)c(=O)[nH]c1=O (some centres not stated)
inhibition at 0.1 µM [1]: < 20% | inhibition at 0.1 µM [2]: < 20%

Cc1cn([C@H]2C[C@H](OP(=O)(O)OC[C@H]3O[C@@H](n4cnc5c(=O)[nH]c(N)nc54)C[C@@H]3OP(=O)(O)OC[C@H]3O[C@@H](n4cc(C)c(=O)[nH]c4=O)C[C@@H]3OP(=O)(O)OC[C@H]3O[C@@H](n4ccc(N)nc4=O)C[C@@H]3OP(=O)(O)OC[C@H]3O[C@@H](n4cc(C)c(=O)[nH]c4=O)C[C@@H]3OP(=O)(O)OC[C@H]3O[C@@H](n4cnc5c(=O)[nH]c(N)nc54)C[C@@H]3OP(=O)(O)OC[C@H]3O[C@@H](n4cnc5c(=O)[nH]c(N)nc54)C[C@@H]3OP(=O)(O)OC[C@H]3O[C@@H](n4ccc(N)nc4=O)C[C@@H]3OP(=O)(O)OC[C@H]3O[C@@H](n4ccc(N)nc4=O)C[C@@H]3OP(=O)(O)OC[C@H]3O[C@@H](n4cnc5c(N)ncnc54)C[C@@H]3OP(=O)(O)OC[C@H]3O[C@@H](n4cnc5c(=O)[nH]c(N)nc54)C[C@@H]3OP(=O)(O)OC[C@H]3O[C@@H](n4cc(C)c(=O)[nH]c4=O)C[C@@H]3OP(=O)(O)OC[C@H]3O[C@@H](n4ccc(N)nc4=O)C[C@@H]3OP(=O)(O)OC[C@H]3O[C@@H](n4ccc(N)nc4=O)C[C@@H]3OP(=O)(O)OC[C@H]3O[C@@H](n4cnc5c(N)ncnc54)C[C@@H]3OP(=O)(O)OC[C@H]3O[C@@H](n4ccc(N)nc4=O)C[C@@H]3OP(=O)(O)OC[C@H]3O[C@@H](n4cnc5c(N)ncnc54)C[C@@H]3OP(=O)(O)OC[C@H]3O[C@@H](n4cnc5c(=O)[nH]c(N)nc54)C[C@@H]3OP(=O)(O)OC[C@H]3O[C@@H](n4ccc(N)nc4=O)C[C@@H]3O)[C@@H](CO)O2)c(=O)[nH]c1=O
inhibition at 0.1 µM [1]: < 20% | inhibition at 0.1 µM [2]: < 20%

Cc1cn([C@H]2C[C@H](OP(=O)(O)OC[C@H]3O[C@@H](n4cnc5c(=O)[nH]c(N)nc54)C[C@@H]3OP(=O)(O)OC[C@H]3O[C@@H](n4cc(C)c(=O)[nH]c4=O)C[C@@H]3OP(=O)(O)OC[C@H]3O[C@@H](n4ccc(N)nc4=O)C[C@@H]3OP(=O)(O)OC[C@H]3O[C@@H](n4cc(C)c(=O)[nH]c4=O)C[C@@H]3OP(=O)(O)OC[C@H]3O[C@@H](n4cnc5c(=O)[nH]c(N)nc54)C[C@@H]3OP(=O)(O)OC[C@H]3O[C@@H](n4cnc5c(=O)[nH]c(N)nc54)C[C@@H]3OP(=O)(O)OC[C@H]3O[C@@H](n4ccc(N)nc4=O)C[C@@H]3OP(=O)(O)OC[C@H]3O[C@@H](n4ccc(N)nc4=O)C[C@@H]3OP(=O)(O)OC[C@H]3O[C@@H](n4cnc5c(N)ncnc54)C[C@@H]3OP(=O)(O)OC[C@H]3O[C@@H](n4cnc5c(=O)[nH]c(N)nc54)C[C@@H]3OP(=O)(O)OC[C@H]3O[C@@H](n4cc(C)c(=O)[nH]c4=O)C[C@@H]3OP(=O)(O)OC[C@H]3O[C@@H](n4ccc(N)nc4=O)C[C@@H]3OP(=O)(O)OC[C@H]3O[C@@H](n4ccc(N)nc4=O)C[C@@H]3OP(=O)(O)OC[C@H]3O[C@@H](n4cnc5c(N)ncnc54)C[C@@H]3OP(=O)(O)OC[C@H]3O[C@@H](n4ccc(N)nc4=O)C[C@@H]3OP(=O)(O)OC[C@H]3O[C@@H](n4cnc5c(N)ncnc54)C[C@@H]3OP(=O)(O)OC[C@H]3O[C@@H](n4cnc5c(=O)[nH]c(N)nc54)C[C@@H]3OP(=O)(O)OC[C@H]3O[C@@H](n4ccc(N)nc4=O)C[C@@H]3OP(=O)(O)OC[C@H]3O[C@@H](n4cc(C)c(=O)[nH]c4=O)C[C@@H]3OP(=O)(O)OC[C@H]3O[C@@H](n4cc(C)c(=O)[nH]c4=O)C[C@@H]3O)[C@@H](CO)O2)c(=O)[nH]c1=O
inhibition at 0.1 µM [1]: < 20% | inhibition at 0.1 µM [2]: < 20%

Cc1cn([C@@H]2O[C@H](COP(=O)(O)O[C@H]3C[C@H](n4cc(C)c(=O)[nH]c4=O)O[C@@H]3COP(=O)(O)O[C@H]3[C@@H](O)[C@H](n4ccc(N)nc4=O)O[C@@H]3COP(=O)(O)O[C@H]3[C@@H](O)[C@H](n4cnc5c(=O)[nH]c(N)nc54)O[C@@H]3COP(=O)(O)O[C@H]3[C@@H](O)[C@H](n4cnc5c(N)ncnc54)O[C@@H]3COP(=O)(O)O[C@H]3[C@@H](O)[C@H](n4ccc(N)nc4=O)O[C@@H]3COP(=O)(O)O[C@H]3[C@@H](O)[C@H](n4cnc5c(N)ncnc54)O[C@@H]3COP(=O)(O)O[C@H]3[C@@H](O)[C@H](n4ccc(N)nc4=O)O[C@@H]3COP(=O)(O)O[C@H]3[C@@H](O)[C@H](n4ccc(N)nc4=O)O[C@@H]3COP(=O)(O)O[C@H]3[C@@H](O)[C@H](n4ccc(=O)[nH]c4=O)O[C@@H]3COP(=O)(O)O[C@H]3[C@@H](O)[C@H](n4cnc5c(=O)[nH]c(N)nc54)O[C@@H]3COP(=O)(O)OC3[C@@H](O)[C@H](n4cnc5c(N)ncnc54)O[C@@H]3COP(=O)(O)O[C@H]3[C@@H](O)[C@H](n4ccc(N)nc4=O)O[C@@H]3COP(=O)(O)O[C@H]3[C@@H](O)[C@H](n4cnc5c(=O)[nH]c(N)nc54)O[C@@H]3COP(=O)(O)O[C@H]3[C@@H](O)[C@H](n4cnc5c(=O)[nH]c(N)nc54)O[C@@H]3COP(=O)(O)O[C@H]3[C@@H](O)[C@H](n4cnc5c(=O)[nH]c(N)nc54)O[C@@H]3COP(=O)(O)O[C@H]3[C@@H](O)[C@H](n4ccc(=O)[nH]c4=O)O[C@@H]3COP(=O)(O)O[C@H]3[C@@H](O)[C@H](n4ccc(N)nc4=O)O[C@@H]3COP(=O)(O)O[C@H]3[C@@H](O)[C@H](n4ccc(=O)[nH]c4=O)O[C@@H]3COP(=O)(O)O[C@H]3[C@@H](O)[C@H](n4cnc5c(=O)[nH]c(N)nc54)O[C@@H]3COP(=O)(O)O[C@H]3[C@@H](O)[C@H](n4ccc(=O)[nH]c4=O)O[C@@H]3CO)[C@@H](O)[C@H]2O)c(=O)[nH]c1=O (some centres not stated)
inhibition at 0.025 µM [3]: 53% | inhibition at 0.025 µM [4]: 75% | inhibition at 0.1 µM [1]: 67% | inhibition at 0.1 µM [2]: 91%

Cc1cn([C@H]2C[C@H](OP(=O)(O)OC[C@H]3O[C@@H](n4cc(C)c(=O)[nH]c4=O)C[C@@H]3O)[C@@H](COP(=O)(O)O[C@H]3[C@@H](O)[C@H](n4ccc(N)nc4=O)O[C@@H]3COP(=O)(O)O[C@H]3[C@@H](O)[C@H](n4cnc5c(=O)[nH]c(N)nc54)O[C@@H]3COP(=O)(O)O[C@H]3[C@@H](O)[C@H](n4cnc5c(N)ncnc54)O[C@@H]3COP(=O)(O)O[C@H]3[C@@H](O)[C@H](n4ccc(N)nc4=O)O[C@@H]3COP(=O)(O)O[C@H]3[C@@H](O)[C@H](n4cnc5c(N)ncnc54)O[C@@H]3COP(=O)(O)O[C@H]3[C@@H](O)[C@H](n4cnc5c(=O)[nH]c(N)nc54)O[C@@H]3COP(=O)(O)O[C@H]3[C@@H](O)[C@H](n4ccc(N)nc4=O)O[C@@H]3COP(=O)(O)O[C@H]3[C@@H](O)[C@H](n4ccc(=O)[nH]c4=O)O[C@@H]3COP(=O)(O)O[C@H]3[C@@H](O)[C@H](n4cnc5c(=O)[nH]c(N)nc54)O[C@@H]3COP(=O)(O)O[C@H]3[C@@H](O)[C@H](n4cnc5c(N)ncnc54)O[C@@H]3COP(=O)(O)O[C@H]3[C@@H](O)[C@H](n4ccc(N)nc4=O)O[C@@H]3COP(=O)(O)O[C@H]3[C@@H](O)[C@H](n4ccc(N)nc4=O)O[C@@H]3COP(=O)(O)O[C@H]3[C@@H](O)[C@H](n4cnc5c(=O)[nH]c(N)nc54)O[C@@H]3COP(=O)(O)O[C@H]3[C@@H](O)[C@H](n4ccc(N)nc4=O)O[C@@H]3COP(=O)(O)O[C@H]3[C@@H](O)[C@H](n4ccc(=O)[nH]c4=O)O[C@@H]3COP(=O)(O)O[C@H]3[C@@H](O)[C@H](n4ccc(N)nc4=O)O[C@@H]3COP(=O)(O)O[C@H]3[C@@H](O)[C@H](n4ccc(=O)[nH]c4=O)O[C@@H]3COP(=O)(O)O[C@H]3[C@@H](O)[C@H](n4cnc5c(=O)[nH]c(N)nc54)O[C@@H]3COP(=O)(O)O[C@H]3[C@@H](O)[C@H](n4ccc(=O)[nH]c4=O)O[C@@H]3CO)O2)c(=O)[nH]c1=O
inhibition at 0.1 µM [1]: < 20% | inhibition at 0.1 µM [2]: < 20%
